Calls of active or inactive are those of the source. The rule behind the calls is not given here.
Columns and labels:
[1] = target: T1, Alpha-2A adrenergic receptor (Homo sapiens) (UniProt P08913); assay: Antagonist activity at human alpha2A adrenoceptor expressed in CHO cells assessed as effect on agonist-induced extracellular acidification by microphysiometry; type: functional, cell-based
T1 sequence (whole entry): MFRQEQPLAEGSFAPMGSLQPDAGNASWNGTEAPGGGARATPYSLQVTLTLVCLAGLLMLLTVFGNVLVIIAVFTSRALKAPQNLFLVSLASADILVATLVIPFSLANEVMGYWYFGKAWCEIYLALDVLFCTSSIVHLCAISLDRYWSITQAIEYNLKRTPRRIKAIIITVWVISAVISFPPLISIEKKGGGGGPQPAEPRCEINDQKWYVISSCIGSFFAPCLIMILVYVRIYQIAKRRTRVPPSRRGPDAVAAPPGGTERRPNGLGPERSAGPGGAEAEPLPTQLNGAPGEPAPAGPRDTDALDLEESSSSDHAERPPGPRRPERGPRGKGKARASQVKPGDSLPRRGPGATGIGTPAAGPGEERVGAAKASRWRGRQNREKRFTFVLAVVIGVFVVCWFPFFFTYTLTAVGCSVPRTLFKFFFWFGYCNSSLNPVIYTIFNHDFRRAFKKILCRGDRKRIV
Method in brief: (§1)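 CHO cells stably expressing one human α2-AR subtype were run on the Cytosensor microphysiometer with bicarbonate-free DMEM perfusion. […] Kb = M/(concentration ratio − 1), where the ratio is EC50 with antagonist over EC50 without. Reported as pKb, mean ± SEM of 3–6 experiments.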

[2] = target: T2, Alpha-2B adrenergic receptor (Homo sapiens) (UniProt P18089); assay: Antagonist activity at human alpha2B adrenoceptor expressed in CHO cells assessed as effect on agonist-induced extracellular acidification by microphysiometry; type: functional, cell-based; method in brief: as §1
T2 sequence (whole entry): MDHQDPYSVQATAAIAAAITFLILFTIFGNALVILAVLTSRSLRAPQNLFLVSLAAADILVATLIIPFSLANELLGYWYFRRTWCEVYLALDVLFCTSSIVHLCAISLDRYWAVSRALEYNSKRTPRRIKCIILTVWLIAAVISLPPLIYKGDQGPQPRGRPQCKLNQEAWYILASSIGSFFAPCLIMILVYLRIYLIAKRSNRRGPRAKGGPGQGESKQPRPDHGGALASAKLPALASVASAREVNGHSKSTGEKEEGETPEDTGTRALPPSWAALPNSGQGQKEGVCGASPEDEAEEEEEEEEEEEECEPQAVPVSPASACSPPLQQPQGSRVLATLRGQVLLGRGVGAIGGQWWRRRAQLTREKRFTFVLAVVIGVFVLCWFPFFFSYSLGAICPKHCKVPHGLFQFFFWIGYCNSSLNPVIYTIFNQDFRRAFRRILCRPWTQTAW

[3] = target: T3, Alpha-2C adrenergic receptor (Homo sapiens) (UniProt P18825); assay: Agonist activity at human Alpha-2C adrenoceptor expressed in CHO cells assessed as induction of extracellular acidification by microphysiometry relative to (-)noradrenaline; type: functional, cell-based
T3 sequence (whole entry): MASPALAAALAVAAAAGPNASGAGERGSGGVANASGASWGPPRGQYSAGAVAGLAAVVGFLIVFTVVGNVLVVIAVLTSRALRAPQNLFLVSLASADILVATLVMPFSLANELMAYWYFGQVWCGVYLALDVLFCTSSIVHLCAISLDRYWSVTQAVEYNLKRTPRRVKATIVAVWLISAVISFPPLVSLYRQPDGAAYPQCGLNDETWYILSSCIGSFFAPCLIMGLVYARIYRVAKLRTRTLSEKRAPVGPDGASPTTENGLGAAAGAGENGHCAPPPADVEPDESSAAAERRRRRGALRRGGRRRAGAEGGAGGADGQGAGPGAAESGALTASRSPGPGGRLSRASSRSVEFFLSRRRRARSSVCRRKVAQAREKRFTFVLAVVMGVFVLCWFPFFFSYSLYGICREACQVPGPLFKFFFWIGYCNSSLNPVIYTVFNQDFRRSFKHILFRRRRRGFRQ
Method in brief: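 Cytosensor microphysiometry on CHO cells stably expressing one human α2-AR subtype, seeded at 3 × 10⁵ cells/cup and grown 24 h at 37 °C. Cells were perfused with bicarbonate-free DMEM and exposed to agonist for 4 min, with 30 min washes between exposures. The read-out is the change in acidification rate: peak after agonist minus the mean of three prior readings. […] Mean ± SEM, 3–6 experiments.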

[4] = target: T4, Alpha-2A adrenergic receptor (Homo sapiens, UniProt P08913); assay: Displacement of [3H]RX821002 from human alpha2A adrenoceptor expressed in CHO cells; type: cell-based
T4 sequence (P08913 whole entry): T1 sequence (whole entry)
Method in brief: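 Crude membranes from CHO cells expressing human α2A-AR were incubated in Tris-Mg buffer (50 mM Tris-HCl, 0.5 mM MgCl₂, pH 7.5). Ki came from one- or two-site nonlinear regression and is given as pKi.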

[5] = target: T5, Alpha-2B adrenergic receptor (Homo sapiens, UniProt P18089); assay: Displacement of [3H]RX821002 from human alpha2B adrenoceptor expressed in CHO cells; type: cell-based
T5 sequence (P18089 whole entry): T2 sequence (whole entry)
Method in brief: (§2)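 Buffer was Tris-Mg (50 mM Tris-HCl, 0.5 mM MgCl2, pH 7.5), competitor 10^-9 to 10^-4 M, 30 min at room temperature. Bound ligand was filtered and counted. Ki by nonlinear one- or two-site fit, reported as pKi.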

[6] = target: T6, Alpha-2C adrenergic receptor (Homo sapiens, UniProt P18825); assay: Displacement of [3H]RX821002 from human Alpha-2C adrenoceptor expressed in CHO cells; type: cell-based; method in brief: as §2
T6 sequence (P18825 whole entry): T3 sequence (whole entry)

[7] = target: T6, Alpha-2C adrenergic receptor; assay: Agonist activity at human Alpha-2C adrenoceptor expressed in CHO cells assessed as induction of extracellular acidification by microphysiometry; type: functional, cell-based
Method in brief: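 Cytosensor microphysiometry on CHO cells stably expressing one human α2-AR subtype, seeded at 3 × 10⁵ cells/cup and grown 24 h at 37 °C. Cells were perfused with bicarbonate-free DMEM and exposed to agonist for 4 min, with 30 min washes between exposures. The read-out is the change in acidification rate: peak after agonist minus the mean of three prior readings. Mean ± SEM, 3–6 experiments.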

Mus musculus [8] = assay: Enhancement of morphine-induced analgesic effect in CD1 mouse at 0.05 mg/kg, ip administered 15 mins before morphine dosing measured 30 to 240 mins post morphine challenge by radiant heat tail flick test; type: functional, organism-based; design: dose 0.05 mg/kg
Method in brief: (§3)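 Male CD-1 mice (25–35 g) received test agent 0.05 mg/kg ip or vehicle 15 min before morphine 5 mg/kg sc. Radiant-heat tail-flick to the lower third of the tail; baseline latency (2–3 s) is the mean of two trials. Latencies were read at 30, 60, 90, 120 and 240 min and expressed as %MPE. 7–8 mice per group, mean ± SEM.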

Mus musculus [9] = assay: Analgesic effect in CD1 mouse at 0.05 mg/kg, ip by radiant heat tail flick test; type: functional, organism-based; design: dose 0.05 mg/kg; method in brief: as §3
[10] = target: T2, Alpha-2B adrenergic receptor (Homo sapiens); details: CHO
[11] = target: T5, Alpha-2B adrenergic receptor; assay: Agonist activity at human alpha2B adrenoceptor expressed in CHO cells assessed as induction of extracellular acidification by microphysiometry
Mus musculus [12] = assay: Enhancement of morphine-induced analgesic effect in CD1 mouse at 0.05 mg/kg, ip administered 15 mins before morphine dosing measured 30 to 240 mins post morphine challenge in presence of Alpha-2C adrenergic receptor antagonist yohimbine by radiant heat tail flick test; type: functional, organism-based; design: dose 0.05 mg/kg
Method in brief: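 Male CD-1 mice got yohimbine 1.250 mg/kg ip 15 min before test agent (0.05 mg/kg ip). Test agent was given 15 min before morphine 5 mg/kg sc. Radiant-heat tail-flick latency was read 30–240 min after morphine and expressed as %MPE.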

Mus musculus [13] = assay: Reduction in morphine tolerance acquisition in CD1 mouse assessed as morphine analgesic effect incidence at 0.05 mg/kg, ip administered as single dose 15 mins before last morphine dosing on test day post morphine challenge by radiant heat tail flick test; type: functional; design: scale not given: the % may be the effect or the level left; details: route intraperitoneal
Method in brief: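 Tolerance was induced in male CD-1 mice with morphine 10 mg/kg sc twice daily at 12 h intervals for 5 days. On day 5, test agent 0.05 mg/kg ip was given once, 15 min before the last morphine injection. Tail-flick antinociception was read 30 min after that injection and expressed as %MPE, with day 1 vs day 5 compared.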

Mus musculus [14] = assay: Reduction in morphine dependence expression in CD1 mouse assessed as decrease in expression of naloxone-precipitated withdrawal syndrome at 0.05 mg/kg, ip administered as single dose […] on test day post morphine challenge […]; type: functional, organism-based; design: dose 0.05 mg/kg
Mus musculus [15] = assay: Toxicity in CD1 mouse assessed as effect on sleep duration at 0.05 mg/kg, ip by pentobarbital sodium induced sleep time assay; type: organism-based; design: dose 0.05 mg/kg, route intraperitoneal; details: in vivo
Method in brief: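 Male CD-1 mice (n = 10 per group) were given test agent 0.05 mg/kg or vehicle, then sodium pentobarbital 50 mg/kg ip 15 min later. Sleep duration, the time from loss to regain of the righting reflex, was recorded in seconds. Mean ± SEM.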

Mus musculus [16] = assay: Reduction in morphine tolerance acquisition in CD1 mouse assessed as morphine analgesic effect incidence at 0.05 mg/kg, ip bid administered 15 mins before last morphine dosing by radiant heat tail flick test; type: functional, organism-based; design: dose 0.05 mg/kg
Mus musculus [17] = assay: Reduction in morphine dependence expression in CD1 mouse assessed as decrease in expression of naloxone-precipitated withdrawal syndrome at 0.05 mg/kg, ip bid administered 15 mins before last morphine dosing […]; type: functional, organism-based; design: dose 0.05 mg/kg
Method in brief: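 In male CD-1 mice, morphine 10 mg/kg sc was given twice daily at 12 h intervals for 6 days, with test agent 0.05 mg/kg ip 15 min before each morphine dose. Jumping was counted, and somatic signs were scored as the sum of rearing, forepaw tremor and teeth chatter. Blind observers; mean ± SEM.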

| SMILES | pKb [1] | pKb [2] | Intrinsic activity [3] | Ki [4] | Ki [5] | Ki [6] | EC50 [7] | also measured |
| --- | --- | --- | --- | --- | --- | --- | --- | --- |
| C[C@@H](Oc1ccccc1-c1cccc([N+](=O)[O-])c1)C1=NCCN1 | 7.11 | 6.07 | 0.8 |  |  |  |  |  |
| C[C@@H](Oc1ccccc1C1CC1)C1=NCCN1 | 6.9 |  | 0.5 | 44.7 nM | 562 nM | 126 nM | 126 nM | Activity (Mus musculus [8]): Active; Activity (Mus musculus [9]): inactive; pEC50 [10]: inactive |
| Clc1cccc(Cl)c1NC1=NCCN1 |  |  | 0.6 |  |  |  |  |  |
| C[C@@H](Oc1ccccc1-c1ccccc1)C1=NCCN1 |  |  | 0.7 |  |  |  |  |  |
| C[C@H](Oc1ccccc1-c1cccc(O)c1)C1=NCCN1 | 6 | 5.5 | 0.65 | 97.7 nM | 1000 nM | 112 nM | 2510 nM |  |
| C[C@H](Oc1ccccc1-c1cccc([N+](=O)[O-])c1)C1=NCCN1 | 7.35 | 5.93 | 0.45 |  |  |  |  |  |
| C=CCc1ccccc1O[C@@H](C)C1=NCCN1 | 7.8 |  | 0.9 |  | 398 nM | 70.8 nM | 25.1 nM | EC50 [11]: 1000 nM; Activity (Mus musculus [8]): Active; Activity (Mus musculus [9]): inactive; Activity (Mus musculus [12]): inactive; Activity (Mus musculus [13]): 22%; Activity (Mus musculus [14]): Active; Activity (Mus musculus [15]): Non-toxic; Activity (Mus musculus [16]): Active; Activity (Mus musculus [17]): Active |
| CC(Oc1ccccc1-c1ccccc1)C1=NCCN1 (racemic) |  |  | 0.8 |  |  |  |  |  |
| C[C@@H](Oc1ccccc1-c1cccc(O)c1)C1=NCCN1 | 6.4 | 5.67 | 1 | 39.8 nM | 316 nM | 31.6 nM | 25.1 nM |  |

Reference: ChEMBL document CHEMBL1275329, “Fruitful adrenergic α(2C)-agonism/α(2A)-antagonism combination to prevent and contrast morphine tolerance and dependence” (J Med Chem, 2010)
